Measured values reported in ChEMBL document CHEMBL4627281, “A small molecule inhibitor of PCSK9 that antagonizes LDL receptor binding via interaction with a cryptic PCSK9 binding groove” (Bioorg Med Chem, 2020).

Test: Oral bioavailability in C57BL/6 mouse at 20 mg/kg administered as single dose measured upto 24 hrs by LC-MS/MS analysis
Type: ADME, organism-based
Conditions: in vivo
In short: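 Male C57BL/6 mice, single dose: IV 5 mg/kg in 85% saline/10% Solutol HS15/5% DMSO; SC 20 mg/kg in same vehicle; PO 20 mg/kg in 1% methylcellulose in water. About 110 µL blood taken into K2EDTA by retro-orbital puncture (terminal bleed by cardiac puncture under isoflurane) at 0.033–24 h. Plasma spun at 2000 g, 5 min, 4 °C, stored near −70 °C; n = 3 per route.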

bioavailability: 0.527%
SMILES: Cc1cn(-c2cc(CN3CCC[C@H](N)C3)cc(NC(=O)c3ccc(C)c(Oc4ccccc4)c3)c2)cn1
